High-throughput results as filed in PubChem.
MrgX1 allo act: human MrgX1 positive allosteric modulation, primary screen; Q96LB2; MrgX1-HEK293, Fluo-4 calcium flux, FDSS; stronger effect = higher value; B-score at 10 µM; actives 0.63% (n = 310,000); AID 588675;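 active means plate-corrected calcium response at least 3 library SD above typical, normal starting fluorescence, not activating the receptor alone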;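 further: compound read alongside a low EC10 to EC30 dose of BAM8-22 agonist; peak minus trough fluorescence over baseline measured at the second addition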
Target sequence (Q96LB2 whole entry, looked up): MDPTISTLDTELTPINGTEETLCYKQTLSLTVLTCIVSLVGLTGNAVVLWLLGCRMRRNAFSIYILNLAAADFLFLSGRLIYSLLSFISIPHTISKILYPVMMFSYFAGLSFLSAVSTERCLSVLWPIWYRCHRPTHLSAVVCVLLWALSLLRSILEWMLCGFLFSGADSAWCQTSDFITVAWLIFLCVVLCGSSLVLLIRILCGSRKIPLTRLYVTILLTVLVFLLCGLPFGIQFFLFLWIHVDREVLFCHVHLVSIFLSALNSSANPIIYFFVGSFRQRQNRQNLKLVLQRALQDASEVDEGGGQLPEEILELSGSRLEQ
RGS4 block: inhibitors of human RGS4. B-score at 10 µM. actives 0.45% (n = 310,000). HEK293 M3R/RGS4 inducible, Fluo-4 calcium flux; stronger effect = higher value; triggered by carbachol at its EC20;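 active means B-score, a plate-corrected calcium signal, over three deviations above library mean, with baseline fluorescence within five deviations of library mean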;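 further: RGS4 expression induced by doxycycline in cells with stable M3 receptor; B-score is computed from the integrated fluorescence ratio over baseline after carbachol; higher B-score means a larger calcium signal and so more RGS4 inhibition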
Target sequence (P49798 whole entry, looked up): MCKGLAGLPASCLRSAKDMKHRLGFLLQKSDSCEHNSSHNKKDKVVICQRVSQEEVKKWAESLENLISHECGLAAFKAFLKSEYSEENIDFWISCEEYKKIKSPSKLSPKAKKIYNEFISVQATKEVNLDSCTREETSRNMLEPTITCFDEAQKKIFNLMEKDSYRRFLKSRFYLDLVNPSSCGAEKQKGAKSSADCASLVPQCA
MrgX1 agonist: activates human MrgX1 receptor signaling; B-score at 10 µM; actives 0.44% (n = 310,000); Q96LB2; MrgX1-HEK293 cells, Fluo-4 calcium fluorescence, agonist mode; stronger effect = higher value;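 active means calcium response B-score plate-corrected fluorescence ratio at least 3 library SD, with starting fluorescence B-score inside 5 SD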
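times = overnight plating, then 30 min 37 °C plus 30 min room-temperature dye loading | assay system = stable human MrgX1 HEK293 cell line | input = fifteen thousand cells per well | signal = kinetic calcium dye fluorescence, Fluo-4 NW | dosing = compound delivered in addition one of three | read-out = B-scored fluorescence response ratio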
MrgX1 antag: antagonists of human MrgX1 receptor; MRGX1-HEK293 calcium flux, Fluo-4, BAM8-22 antagonism; stronger effect = lower value; B-score at 10 µM; actives 1.3% (n = 310,000); AID 588676;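 active means calcium-response B-score plate-corrected more than 3 library SD below zero, starting fluorescence within 5 deviations, no agonist response on first addition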;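 further: peak minus trough fluorescence over baseline after final BAM8-22 challenge near maximal dose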
RGS4 pot: RGS4 potentiation or activation | HEK293 M3R/inducible RGS4, carbachol calcium flux Fluo4; stronger effect = lower value | B-score at 10 µM | actives 0.92% (n = 310,000);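 active means B-score of the integrated calcium signal more than 4 SD below the library mean, with starting fluorescence not abnormally high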;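 further: negative B-score means reduced calcium response which marks RGS4 activation or potentiation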
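System: HEK293 FlpIn-TREx cells, stable M3R, doxycycline-inducible RGS4. Timing: overnight RGS4 induction, 30 min dye load 37 °C, 20 min compound RT. Also added: carbachol, ECmax concentration. Measured by: Fluo4 fluorescence kinetic imaging of calcium. Evaluation: integrated calcium ratio converted to B score.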
Hits are given with their value; 0 = inactive; - = no result shown. The list is not random: actives were taken first. Their share in the collection is about 3.5%.

SMILES | MrgX1 allo act | RGS4 block | MrgX1 agonist | MrgX1 antag | RGS4 pot
COc1ccc(C(=O)NC(=S)NNC(=O)c2cccc(C)c2)cc1 | 0 | 0 | 102 | 0 | -8.4
Cn1nc(C(F)(F)F)c(-c2ccc(F)cc2)c1NC(=O)Nc1ccc(F)cc1 | 0 | 0 | 0 | -5.36 | 0
O=[N+]([O-])c1ccc(NC(=S)NCCc2ccccc2)cc1 | 0 | 0 | 0 | -4.9 | 0
Cc1cccn2c(NC(=O)c3ccccc3F)c(-c3ccccc3)nc12 | 0 | 0 | 0 | 0 | 0
NC(N)=N/N=C/c1ccc(Cl)c(Cl)c1 | 0 | 0 | 30.6 | 0 | 0
O=C(NCCc1cccs1)C12CN(Cc3ccccc3)CC1C(c1cccc([N+](=O)[O-])c1)=NO2 (stereo not given) | 0 | 0 | 0 | 0 | 0
Cc1nc(S/C(=C/c2ccc(-c3ccc(C(=O)O)cc3)o2)C(=O)O)n[nH]1 | 0 | 0 | 0 | 0 | 0
CCN1CCN(c2ccc(S(=O)(=O)N3CCOCC3)cc2NC(=O)/C=C/c2ccc([N+](=O)[O-])cc2)CC1 | 0 | 0 | 0 | 0 | 0
COc1cc(C(=O)NCCSc2ccc(F)cc2)cc(OC)c1OC | 0 | 0 | 0 | 0 | 0
Cc1ccc(C(=O)c2no[n+]([O-])c2C(=O)c2ccc(C)cc2)cc1 | 0 | 0 | 31.3 | 0 | -8.82
COc1ccc2ccccc2c1/C=N/NC(=O)c1nnn(-c2nonc2N)c1CN(C)C | 0 | 0 | 0 | 0 | 0
COc1ccc(N2CC(O)(c3ccc(F)cc3)[N+]3=C2CCCC3)cc1 (stereo not given) | 0 | 0 | 0 | 0 | 0
CC(=O)Cn1ncc(Br)c(Br)c1=O | - | 0 | - | - | 0
Cc1c(C)c(C)c(CN2CCCC2)c(C)c1C | 0 | 0 | 0 | 0 | 0
c1ccc2c(c1)C(=NCC1CCCO1)NC2=NCC1CCCO1 (stereo not given) | 0 | 0 | 0 | 0 | 0
CC(=O)Oc1ccc2c(=O)c(/C=N/c3cc(=O)[nH]c(=S)[nH]3)coc2c1 | 14 | 0 | 0 | 0 | 0
Cc1[nH]c2ccccc2c1/C=N/Nc1ccc([N+](=O)[O-])cc1 | 0 | 0 | 0 | -4.9 | 0
O=C(N/N=C/c1cccc(OC(=O)c2ccccc2Cl)c1)c1cccnc1 | 0 | 0 | 0 | 0 | -7.65
NS(=O)(=O)OCC(Cc1ccccc1)N1C(=O)c2ccccc2C1=O (stereo not given) | 0 | 0 | 0 | 0 | 0
O=C1NC2(CCN(Cc3ccccc3)CC2)Oc2ccccc21 | 0 | 0 | 0 | 0 | 0
CCC1=NN2C(=N)/C(=C/c3ccc(OS(=O)(=O)c4ccccc4)cc3)C(=O)N=C2S1 | 0 | 0 | 39 | 0 | 0
CC1=NNC(=O)/C1=C\c1cn(-c2ccccc2)nc1-c1cccs1 | 0 | 0 | 0 | -6.46 | 0
Cc1ccc(C2C3CN(C(C)C)CC=C3C(C#N)=C(N)C2(C#N)C#N)cc1 (stereo not given) | 0 | 0 | 0 | 0 | -7.1
CCOc1ccccc1NS(=O)(=O)c1ccc(-c2cnc(C3CC3)o2)cc1 | 0 | 0 | 0 | 0 | 0
Cc1cc(C)cc(N(CCC#N)C(=O)COC(=O)C2CCN(c3ccc(C(F)(F)F)cn3)CC2)c1 | 0 | 0 | 0 | 0 | -7.02
SMILES | MrgX1 allo act | RGS4 block | MrgX1 agonist | MrgX1 antag | RGS4 pot
Cc1ccccc1-c1nc2ccc(Cl)cc2c(=O)n1O | 0 | 0 | 0 | 0 | 0
Cc1ccc(C(=O)c2c3ccccc3[n+]([O-])n2CCC(N)=O)cc1 | 0 | 0 | 0 | 0 | 0
Clc1ccsc1-c1ccc2ccccc2n1 | 0 | 0 | 0 | 0 | 0
Cc1ccc(S(=O)(=O)NCC(c2ccc3c(c2)OCO3)N2CCN(c3ccccc3)CC2)cc1 (stereo not given) | 0 | 0 | 0 | 0 | 0
O=C(Nc1ccccc1O)c1ccccc1O | 0 | 0 | 0 | -5.84 | 0
COc1cc(/C=C2\SC(N)=NC2=O)cc(Cl)c1O | 0 | 0 | 29.9 | 0 | 0
COc1ccccc1N(CC(=O)NCCSCc1cccc(C)c1)S(=O)(=O)c1ccccc1 | 0 | 0 | 0 | 0 | -8.6
CCN(CC)CCNC(=O)C1c2ccccc2Oc2ccccc21 | 0 | 0 | 0 | 0 | -7.23
CCOC(=O)c1nn(-c2ccccc2)c2nc(-c3ccc(OC)cc3)c(C#N)c(=O)n12 | 0 | 0 | 0 | -4.9 | 0
CC(C)OCCCNC(=O)c1cccc(NC(=O)c2ccccc2)c1 | 0 | 0 | 0 | 0 | 0
CCN1CCN(Cc2ccc(NC(=O)c3ccc(C)c(/C=C/c4cnc(Nc5cc(N6CCNCC6)nc(C)n5)cn4)c3)cc2C(F)(F)F)CC1 | 0 | 0 | 27 | 0 | 0
CCNC(=S)N/N=C/c1sccc1C | 0 | 0 | 0 | 0 | 0
CNC[C@@H](CC1CCCCC1)NC[C@H](CC(C)C)NCCc1cccc(C(F)(F)F)c1 | 0 | 0 | 0 | 0 | -7.3
CC(CC(=O)N1CCN(S(=O)(=O)c2ccc(Cl)cc2)CC1)n1cncn1 (stereo not given) | 0 | 0 | 0 | 0 | 0
COc1ccc(-c2cc(N)n(S(=O)(=O)c3c(F)c(F)c(F)c(F)c3F)n2)cc1OC | 0 | 0 | 0 | -6.9 | 0
CCn1c(Cc2cccs2)nnc1SCC(=O)Nc1ccc(OC)c(OC)c1 | 0 | 0 | 0 | -4.71 | 0
CCCCN(CC)S(=O)(=O)c1ccc(C(=O)N(CCCN(C)C)c2nc3cc(C)cc(C)c3s2)cc1 | 0 | 0 | 0 | 0 | -8.05
CC(C)CS(=O)(=O)C1=NSC2=NC(=O)/C(=C\c3ccc(OC(=O)c4ccco4)cc3)C(=N)N21 | 15 | 0 | 0 | 0 | 0
CCSc1nsc(NC(=O)Nc2ccc(F)cc2F)n1 | 0 | 0 | 0 | 0 | 0
C#CCN1C(=O)S/C(=C/c2cc(C)n(CC)c2C)C1=O | 0 | 0 | 0 | 0 | 0
CCS(=O)(=O)C1=NN2C(=N)/C(=C\c3ccc(OC(=O)c4ccco4)cc3)C(=O)N=C2S1 | 8.6 | 0 | 0 | 0 | 0
COc1cc(/C=C2\C(=O)NN(c3ccccc3)C2=O)cc([N+](=O)[O-])c1O | 0 | 0 | 0 | 0 | 0
COc1ccc(OC)c2sc(N(CCCN(C)C)C(=O)c3ccc(S(=O)(=O)N4CCc5ccccc5C4)cc3)nc12 | 0 | 0 | 0 | -6.15 | -10.1
O=C(N/N=C/c1ccc2c(c1)OCO2)C1CC1 | 0 | 0 | 0 | -5.4 | 0
CCN(CC)S(=O)(=O)c1ccc(OC(C)C)c(NC(=O)c2c3c(nc4ccccc24)CCN(Cc2ccccc2)C3)c1 | 0 | 0 | 0 | -5.03 | 0
COc1ccc(/C(O)=C/C(=O)C(=O)NNC(=O)C(O)(c2ccccc2)c2ccccc2)cc1 | 0 | 0 | 0 | -4.8 | 0
COCCNc1oc(/C=C/c2ccccc2OC)nc1S(=O)(=O)c1ccccc1 | 6.9 | 0 | 0 | 0 | 0
CCC1=NN(C(=O)c2ccc(Cl)cc2)C(O)(c2ccccc2)C1 (stereo not given) | 0 | 0 | 40 | 0 | 0
CN(C)CCNC(C(=O)Nc1cccc(C(F)(F)F)c1)c1ccccc1 (stereo not given) | 0 | 0 | 0 | 0 | -7.11
